Data on 13 molecules can be found in PubChem BioAssay.

The source made the active and inactive calls.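 How the source made its calls, unless noted: active means visually confirmed hit in the image check and inhibition above 20%; inconclusive means visually confirmed hit but inhibition not above 20%; inactive means no visual hit in the image check.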

Assay [1] can be described thus: inhibitors of TNFa-induced NFkB p65 translocation, primary screen, imaging, HUVEC, MLSMR starter and 10KST1 sets (AID 438;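 active means inhibition above 20% together with a positive visual image hit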;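 further: compound added about 3h40 before a 20 min TNFalpha stimulation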;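 on inhibition: signal is the nuclear over cytoplasmic p65 intensity ratio per well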). To be noted: HUVEC TNFa-induced p65 nuclear translocation; cell count: measured here: nuclei count (cytotoxicity indicator), at 2.08 µM; inhibition: at 2 µM, stronger effect = higher value, 0% TNFa-plus-vehicle, 100% no-TNFa wells.
Assay [2] in a line: inhibitors of mutant huntingtin aggregation, primary screen, imaging, exon1htt(103Q)mCFP cells, high-content imaging (AID 483;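 active means visual image review flags a hit and inhibition of aggregation exceeds 20%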;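 further: compound exposure lasted 3 days before fixation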;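 on nuclei count: percent of the per-plate median nuclei count of sample wells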). To be noted: exon1htt(103Q)mCFP cell line, aggregate imaging, at 2 µM; inhibition of aggregation: stronger effect = higher value; nuclei count: measured here: cell count, toxicity.
Assay [3] can be described thus: inhibitors of E-selectin induction by TNFa, primary screen, imaging, HUVEC, immunofluorescence, MLSMR starter and 10KST1 sets (AID 487).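 On inhibition: signal is fraction of cell area covered by stained E-selectin grains.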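 On nuclei count: 100% = median nuclei count of all wells on the same plate.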 To be noted: HUVEC TNFalpha-induced E-selectin immunofluorescence imaging, at 2 µM; inhibition: stronger effect = higher value; nuclei count: measured here: cell number, toxicity.
In assay [4] the target is Voltage-gated potassium channel subunit beta-2 (Rattus norvegicus) (UniProt P62483). Description: KvBeta enzyme negative modulators, primary screen, biochemical, NADPH fluorescence (AID 622;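 active means fluorescence slope higher than the sample average by over 3 SD, cut at about -0.22 in these data, passing the limit was not always enough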;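 further: slope of raw intensity against log time taken from 70 to 1610 s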). To be noted: recombinant KvBeta, 4-cyanobenzaldehyde reduction, at 10 µM, stronger effect = higher value.
Assay [5] shares this target. Description: KvBeta positive modulators, primary screen, biochemical, NADPH fluorescence (AID 623;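 active means NADPH fluorescence slope more negative than the mean of all samples by about 3 SD, 99.7% confidence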;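 further: fluorescence intensity change per second fitted from 20 to 320 s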). To be noted: Recombinant KvBeta, NADPH fluorescence decrease slope, 10 min; at 10 µM; stronger effect = lower value.
Assay [6] deals with Alpha-2C adrenergic receptor (Homo sapiens) (UniProt P18825). Description: modulators of alpha2C/GIRK thallium flux, primary screen, cell-based, HEK293 alpha2C/GIRK1/2 (AID 624;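 active means fluorescence slope after compound addition differing from the mean of all screened samples at 99.7% confidence, in either direction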;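 further: slope of fluorescence ratio to pre-addition baseline per second over 15 to 24 s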). To be noted: thallium flux BTC fluorescence, at 10 µM, actives lie on both sides.
Assay [7] can be described thus: inhibitors of larval lipid processing in zebrafish, primary screen, whole organism, PED6 fluorescence, gall bladder and intestine (AID 686;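 active means a full or partial loss of lipid-probe fluorescence in the fish gall bladder, intestine or both, judged by eye; inactive means no fluorescence loss, or compound toxic to the fish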;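 further: larvae 5 to 7 days old with five fish per well; signal comes from phospholipase A2 cleavage of quenched PED6 carried via bile; overnight exposure to compound and PED6 before scoring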). To be noted: Zebrafish larvae PED6 lipid processing, fluorescence scoring; screened at 20 µM (by protocol). Summed up:
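Test system – live zebrafish larvae aged 5-7 days, whole organism · Buffer or medium – E3 fish medium · Reagent – quenched phospholipase substrate PED6, 100 nM final, ingested by larvae · Doses – 20 µM single dose · Incubation – overnight compound and PED6 incubation · Technique – visual fluorescence microscopy scoring of gall bladder, gut · Read-out basis – visual per-well fluorescence inhibition score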

Assay [8] can be described thus: inhibitors of Sendai virus-induced IRF3 signaling, primary screen, TLR/RLR signaling modifier project, cell-based, Sendai virus stimulus, luciferase, 10K MLSCN set (AID 602276;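 active means inhibition at or above 50% at 10 µM; inactive means inhibition below 50%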;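 further: firefly luciferase from ISG56 promoter only with Renilla not read in this screen; 0% = Sendai virus plus DMSO and 100% = medium plus DMSO without virus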). To be noted: HEK293 RL24 IRF3 luciferase reporter, at 10 µM, stronger effect = higher value.
A short description of assay [9]: inhibitors of poly I:C-induced TLR3 signaling, primary screen, cell-based, poly I:C stimulus, luciferase, 10K MLSCN set (AID 602277;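 active means inhibition of the reporter signal at or above 50%; inactive means inhibition below 50%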). To be noted: HEK293-TLR3 RL24 IRF3 luciferase reporter, at 10 µM, stronger effect = higher value. On the technique in general: A reporter such as luciferase makes a cellular process visible.

Sequence of Alpha-2C adrenergic receptor (Homo sapiens) (P18825 whole entry, looked up): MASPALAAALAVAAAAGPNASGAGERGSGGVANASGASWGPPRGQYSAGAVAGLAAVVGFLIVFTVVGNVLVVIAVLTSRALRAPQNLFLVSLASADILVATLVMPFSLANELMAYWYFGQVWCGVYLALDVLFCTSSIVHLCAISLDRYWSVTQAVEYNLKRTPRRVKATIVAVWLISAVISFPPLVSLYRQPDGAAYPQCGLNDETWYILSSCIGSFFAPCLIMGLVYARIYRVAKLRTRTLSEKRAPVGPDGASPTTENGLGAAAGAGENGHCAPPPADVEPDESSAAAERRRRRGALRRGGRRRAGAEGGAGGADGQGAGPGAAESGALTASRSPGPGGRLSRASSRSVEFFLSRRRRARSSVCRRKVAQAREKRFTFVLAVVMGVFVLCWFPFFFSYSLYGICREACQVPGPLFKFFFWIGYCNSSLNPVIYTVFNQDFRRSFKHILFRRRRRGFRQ
Sequence of Voltage-gated potassium channel subunit beta-2 (Rattus norvegicus) (P62483 whole entry, looked up): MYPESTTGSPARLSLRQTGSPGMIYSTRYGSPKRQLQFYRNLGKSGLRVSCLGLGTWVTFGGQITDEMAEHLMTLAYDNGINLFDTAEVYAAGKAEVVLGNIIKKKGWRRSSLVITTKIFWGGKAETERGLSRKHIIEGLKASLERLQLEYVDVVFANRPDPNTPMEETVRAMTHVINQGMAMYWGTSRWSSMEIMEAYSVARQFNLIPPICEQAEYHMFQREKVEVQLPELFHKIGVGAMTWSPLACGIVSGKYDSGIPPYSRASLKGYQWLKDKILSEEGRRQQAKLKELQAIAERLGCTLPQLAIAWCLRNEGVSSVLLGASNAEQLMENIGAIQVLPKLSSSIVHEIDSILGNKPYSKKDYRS

On to `COc1ccccc1OCCNC(=O)c1cccs1`, for which, in assay [1], the cell count worked out at 333. In addition, the inhibition was 4.3% (inactive) in assay [1], -31.8% (inactive) in [3], -16% (inactive) in assay [8] and -43% (inactive) in assay [9]. The inhibition of aggregation in assay [2] was 12.7% (inactive). For the same molecule, the results for the nuclei count in assay [2] and in assay [3] were 97.7% and 99%, respectively. Besides, the fluorescence slope in assay [4] was -0.383 (inactive). For the same molecule, in assay [5], the NADPH fluorescence slope was -5.1e-05 (inactive). Besides, the slope in assay [6] is 0.00529 (inactive). Further, in [7], the call was inactive.
On to `O=C(c1ccco1)c1nnn(Cc2ccccc2)c1-c1ccccc1`, for which the cell count in assay [1] was determined as 346. The inhibition in [1] is -4.3% (inactive); in assay [3], -90% (inactive); in assay [8], -4.9% (inactive); in assay [9], 0.479% (inactive). Further, in assay [2], the inhibition of aggregation is 4% (inactive). Moreover, the results for the nuclei count in assay [2] and in [3] were 122% and 116%, respectively. Besides, in assay [4], the fluorescence slope is -0.347 (inactive). In assay [5], the NADPH fluorescence slope was 7.1e-06 (inactive). In addition, in assay [6], the slope was 0.00349 (inactive). The result in assay [7] was inactive.
Take `O=C(NCC1CCCO1)c1ccc(N2CCCCC2)nc1` (stereo not drawn): the cell count in assay [1] came to 684. In addition, the inhibition in [1] was -11.2% (inactive); in assay [3], -30.2% (inactive); in assay [8], -7.44% (inactive); in assay [9] it was -103% (inactive). Moreover, in assay [2], the inhibition of aggregation was 1.5% (inactive). The figures for the nuclei count in assay [2] and in assay [3] were 99.7% and 107%, respectively. Besides, the fluorescence slope in [4] was -0.314 (inactive). For the same molecule, the NADPH fluorescence slope in assay [5] was 2.7e-06 (inactive). In [6], the slope was 0.00663 (inactive).
For `C(=N\n1cnnc1)/c1cccc(OCCOc2ccccc2)c1`, the cell count in [1] was 237. The inhibition in assay [1] was 7.1% (inactive); in assay [3], -33.2% (inactive); in [8], -29.6% (inactive); in assay [9] it was -51.4% (inactive). The inhibition of aggregation in assay [2] is 0% (inactive). For the same molecule, the nuclei count was found to be 96% in assay [2] and 108% in [3]. Besides, the fluorescence slope in assay [4] was -0.351 (inactive). In [5], the NADPH fluorescence slope is -3.7e-05 (inactive). Also, in assay [6], the slope is 0.00586 (inactive). Also, the call in assay [7] was inactive.
Regarding `Cc1cnc(C(=O)Nc2ccccc2-n2cccc2)cn1`, the cell count in assay [1] turned out to be 426. In addition, the inhibition in [1] is 6% (inactive); in assay [3] it was -157% (inactive); in [8] it was -12.6% (inactive); in assay [9] it was 0.535% (inactive). The inhibition of aggregation in [2] is -9.1% (inactive). Further, the nuclei count in assay [2] was 107%; in [3] it was 115%. Besides, the fluorescence slope in [4] was -0.379 (inactive). The NADPH fluorescence slope in assay [5] is -5.7e-05 (inactive). Further, the slope in assay [6] was 0.00535 (inactive). Moreover, the call in assay [7] was inactive.
`O=C(c1cc2nc(-c3ccco3)cc(C(F)(F)F)n2n1)N1CCN(c2ccccn2)CC1`: the cell count in assay [1] came out at 746. Moreover, the inhibition is -10.5% (inactive) in assay [1], 32.7% (inactive) in [3], 10.1% (inactive) in assay [8] and -6.91% (inactive) in assay [9]. Moreover, the inhibition of aggregation in assay [2] was 2.8% (inactive). Besides, the nuclei count was determined as 101% in assay [2] and 107% in assay [3]. The fluorescence slope in assay [4] is -0.357 (inactive). Further, the NADPH fluorescence slope in assay [5] is -6.7e-05 (inactive). The slope in [6] was 0.00309 (inactive). Further, in [7], the call was inactive.
As to `Cc1ccc2c(c1)CCCN2C(=O)c1ccc2c(c1)OCO2`, in assay [1], the cell count was 328. Besides, the inhibition is -0.6% (inactive) in [1], -117% (inactive) in [3], 4.95% (inactive) in [8] and 4.76% (inactive) in [9]. In addition, the inhibition of aggregation in assay [2] was -0.1% (inactive). The nuclei count in assay [2] is 99.3%; in assay [3] it was 118%. Also, in assay [4], the fluorescence slope is -0.457 (inactive). In assay [5], the NADPH fluorescence slope is -5.1e-05 (inactive). Further, the slope in assay [6] is 0.00431 (inactive). Moreover, in [7], the call was inactive.
Take `Cc1ccc2nc3c(cc2c1)CN(Cc1ccco1)C(=NCC1CCCO1)S3` (stereo not drawn): the cell count in assay [1] was 543. The inhibition is 0.7% (inactive) in assay [1], -2.1% (inactive) in assay [3], 13.9% (inactive) in [8] and 11.5% (inactive) in [9]. Also, in assay [2], the inhibition of aggregation is 28.7% (inactive). Further, the nuclei count in assay [2] turned out to be 82.4%; in assay [3] it was 106%. Moreover, the fluorescence slope in assay [4] is -0.372 (inactive). The NADPH fluorescence slope in [5] was -6.6e-05 (inactive). In addition, the slope in assay [6] was 0.00724 (inactive). For the same molecule, in assay [7], the call was inactive.
As to `CCOC(=O)C1CCN(C(=O)CN(c2ccc(Cl)c(C(F)(F)F)c2)S(C)(=O)=O)CC1`, the cell count in [1] worked out at 648. For the same molecule, the inhibition in [1] was -23.5% (inactive); in assay [3] it was 8.7% (inactive); in [8], 11.7% (inactive); in assay [9], 16.6% (inactive). Further, the inhibition of aggregation in assay [2] was -18.2% (inactive). Moreover, the nuclei count in [2] worked out at 107%; in assay [3], 52.3%. Also, the fluorescence slope in assay [4] is -0.453 (inactive). Also, the NADPH fluorescence slope in [5] was -1.4e-05 (inactive). For the same molecule, the slope in assay [6] is 0.0048 (inactive).
Consider `CCC(=O)Nc1nn(C)c2nc3c(C)cccc3cc12`, for which, in [1], the cell count turned out to be 724. In addition, the inhibition in assay [1] was -9% (inactive); in [3] it was -53.9% (inactive); in assay [8], -2.08% (inactive); in [9], -4.15% (inactive). Moreover, the inhibition of aggregation in assay [2] was 27.6% (inactive). Also, the nuclei count in [2] turned out to be 87.7%; in assay [3], 102%. Moreover, the fluorescence slope in assay [4] is -0.281 (inactive). For the same molecule, the NADPH fluorescence slope in assay [5] was -6.4e-06 (inactive). For the same molecule, the slope in assay [6] is 0.00513 (inactive). The result in assay [7] was inactive.
In the case of `Cc1nc(C)n(C(C)CC(=O)O)n1` (stereo not drawn), the cell count in assay [1] was 635. Besides, the inhibition in assay [1] is 0.7% (inactive); in assay [3] it was -147% (inactive); in assay [8] it was 5.03% (inactive); in assay [9] it was 7.13% (inactive). Further, the inhibition of aggregation in assay [2] is 53.1% (active). For the same molecule, the values for the nuclei count in assay [2] and in assay [3] were 90.8% and 115%, respectively. Also, the fluorescence slope in assay [4] is -0.386 (inactive). For the same molecule, in assay [5], the NADPH fluorescence slope was -4.4e-05 (inactive). In addition, the slope in assay [6] was 0.00496 (inactive). Moreover, in assay [7], the molecule was called inactive.
Regarding `CCn1c(SCC(=O)Nc2ccccc2N2CCCCC2)nc2c1c(=O)n(C)c(=O)n2C`, in assay [1], the cell count stood at 490. In addition, the inhibition in [1] was -5.6% (inactive); in assay [3], -15.6% (inactive); in assay [8] it was 16.1% (inactive); in [9] it was 18.7% (inactive). Moreover, the inhibition of aggregation in [2] is 19.9% (inactive). Further, the values for the nuclei count in assay [2] and in [3] were 93.1% and 89.4%, respectively. Also, the fluorescence slope in [4] was -0.338 (inactive). Besides, in assay [5], the NADPH fluorescence slope was -6.7e-05 (inactive). In [6], the slope is 0.00404 (inactive). Also, the result in [7] was inactive.
On to `Nc1ccc(-n2c(N)c(C(=O)NCc3ccc4c(c3)OCO4)c3nc4ccccc4nc32)cc1`, for which the cell count in assay [1] was 334. Also, the inhibition in assay [1] was -17.4% (inactive); in assay [3], -16.4% (inactive); in assay [8] it was 20.1% (inactive); in [9] it was 3.26% (inactive). Besides, in [2], the inhibition of aggregation was 16.7% (inactive). Moreover, the values for the nuclei count in [2] and in assay [3] were 93.9% and 117%, respectively. In addition, the fluorescence slope in assay [4] is -0.476 (inactive). Also, in assay [5], the NADPH fluorescence slope was -3e-05 (inactive). Besides, the slope in [6] is 0.00435 (inactive).

What is called inhibition is the change of the read-out against control, counted positive when it falls.
